Published values collected from several papers.
Target: Serine/threonine-protein kinase pim-2 (PIM2, Homo sapiens, UniProt Q9P1W9)

| Structure (SMILES) | test | conditions | remaining binding [%] |
| --- | --- | --- | --- |
| O=C(NCC1CCOCC1)c1n[nH]cc1NC(=O)c1c(F)cccc1F | binding, competition with immobilised ligand | 1 µM | 91 |
| C[C@@H]1CN(c2ccc3ncc(-c4ccc5[nH]nc(C6CC6)c5c4)n3n2)C[C@H](C)O1 | binding, competition with immobilised ligand | 50 nM | 92 |
| CO[C@@H](C)c1c(Nc2ccc([C@@H](N(C)C(=O)C3CCS(=O)(=O)CC3)C(F)(F)F)cc2)cnc2cc(Cl)nn12 | cell-free assay, competition with immobilised ligand | 1 µM | 95 |
| O=C(c1ccc(Nc2nccc(-c3cc4ccccc4s3)n2)cc1)N1CCC(N2CCCC2)CC1 | binding, competition with immobilised ligand | 1 µM | 100 |
| c1cncc(-c2cccc(Nc3nccc(NC4CCCCC4)n3)c2)c1 | binding, competition with immobilised ligand | 10 µM | 45 |
| CN(C)CC#Cc1ccc(OCCCc2sc(N3CCc4cccc(C(=O)Nc5nc6ccccc6s5)c4C3)nc2C(=O)O)c(F)c1 | cell-free assay, competition with immobilised ligand | 1 µM | 100 |
| CNC(=O)[C@@H]1CC[C@@H](n2c(-c3ccc4cnccc4c3)nc3ccc(C(=O)NCc4cccc(C(N)=O)c4)cc32)C1 | binding, competition with immobilised ligand | 1 µM | 93 |
| Cc1cnc(Nc2ccc(C(=O)N3CCC(N4CCCC4)CC3)cc2)nc1-c1cc2ccccc2s1 | binding, competition with immobilised ligand | 1 µM | 100 |
| C[C@H](c1cccc(C#N)c1)n1cc(Cl)cc(C(N)=O)c1=N | cell-free assay, competition with immobilised ligand | 1 µM | 100 |
| C=CC(=O)N1CCC(C(=O)NCC(=O)N2CCN(c3nc(-c4cnc(N)nc4C(F)F)nc(N4CCOCC4)n3)CC2)CC1 | binding, competition with immobilised ligand | 1 µM | 82 |
| c1ccc(N2CCN(Cc3nc4ccccc4[nH]3)CC2)nc1 | binding, competition with immobilised ligand | 1 µM | 85 |
| COc1cnc(Nc2cccc(S(N)(=O)=O)c2)nc1N1CCN(c2ccccc2)CC1 | binding, competition with immobilised ligand | 1 µM | 100 |
| Cc1cnn2ncc(-c3ccnc(N(C)C)n3)c2c1 | binding | 1 µM | 84 |
| O=C(Nc1cccnn1)N1CCC(=Cc2cccc(Oc3ccc(C(F)(F)F)cn3)c2)CC1 | cell-free assay, competition with immobilised ligand | 1 µM | 97 |
| c1cnn2ncc(-c3ccnc(N4CCC45COC5)n3)c2c1 | binding | 1 µM | 64 |
| CN(C(=O)c1ccccc1)c1cc(N(C)c2ccc3c(c2)CCc2ccc(C(=O)NCCN4CCOCC4)cc2C3=O)ccc1F | cell-free assay, competition with immobilised ligand | 1 µM | 72 |
| CN(C)c1nccc(-c2cnn3ncccc23)n1 | binding | 1 µM | 78 |
| CC(C)(C)c1ccc(-c2nc(CBr)nn2-c2cccc(O)c2)cc1 | cell-free assay, competition with immobilised ligand | 10 µM | 81 |
| N[C@H]1CCN(c2nccc(-c3cnn4ncccc34)n2)C1 | binding | 1 µM | 98 |
| O=C(NCCCN1CCOCC1)c1ccc(Nc2nccc(-c3cc4ccccc4s3)n2)cc1 | binding, competition with immobilised ligand | 1 µM | 100 |
| C[C@H]1CCN(c2nccc(-c3cnn4ncccc34)n2)C1 | binding | 1 µM | 81 |
| CN([C@@H]1CCc2c(CC(=O)O)c3ccccc3n2C1)S(=O)(=O)c1ccc(F)cc1 | cell-free assay, competition with immobilised ligand | 1 µM | 100 |
| CN(C)c1ncc(F)c(-c2cnn3ncccc23)n1 | binding | 1 µM | 95 |
| C[C@@H](c1ccc(-n2cnc3c(N)ncnc32)cc1)N1CCc2nn(C)c(Cc3ccccc3)c2C1=O | binding, competition with immobilised ligand | 0.1 µM | 100 |
